Experimental data pooled from the literature.
Protocols differ between the studies behind these lines.
Target: Insulin-like growth factor 1 receptor (IGF1R, Homo sapiens, UniProt P08069)

COc1ncccc1-c1cnn2ccc(N3CCN(C(=O)OC(C)C)CC3)nc12 has a remaining binding of 100% (binding, competition with immobilised ligand; 1 µM).
For O=c1[nH]c2ccccc2n1C1CCN(Cc2ccc(-c3[nH]c4cc5ncnc5cc4nc3-c3ccccc3)cc2)CC1, the remaining signal was 91.2% (cell-free assay; 0.5 µM).
The inhibition of Cn1cc(-c2cc(F)cc(N3CCn4c(cc5c4CCCC5)C3=O)c2CO)cc(Nc2ccc(N3CCN(C4COC4)CC3)cn2)c1=O is reported as 4% (enzyme activity, inhibitor; 0.1 µM).
The remaining binding of Cn1cncc1[C@](O)(COc1ccc(C#N)cc1-c1ccc(OC(F)(F)F)cc1)c1ccc(C#N)cc1 is reported as 92% (cell-free assay, competition with immobilised ligand; 1 µM).
Nc1ncc(-c2nc(N3CCOCC3)nc(N3CCOCC3)n2)c(C(F)F)n1 gave a remaining binding of 78% (cell-free assay, competition with immobilised ligand; 10 µM).
With C#Cc1n[nH]c2c(-c3cn([C@@H](C)c4ccccn4)c(=O)[nH]c3=O)cc(F)cc12 the inhibition was 8.7% (enzyme activity, inhibitor; 0.1 µM).
With CC(C)(C)c1cc(C=C(C#N)C#N)cc(Br)c1O the remaining activity was 96.6% (enzyme activity, inhibitor; 0.5 µM).
C#Cc1n[nH]c2c(-c3cn([C@@H](C)c4ccccc4)c(=O)[nH]c3=O)cc(F)cc12 has an inhibition of 7.8% (enzyme activity, inhibitor; 0.1 µM).
For Cn1cc(-c2cccc(N3CCc4c(sc5c4CC(C)(C)C5)C3=O)c2CO)cc(Nc2ccncn2)c1=O, the inhibition was 3% (enzyme activity, inhibitor; 1 µM).
For Cc1nn(C)cc1-c1nc2c(N3CCN(Cc4ccc(Cl)cc4)CC3)c(Cl)cnc2[nH]1, the remaining binding was 100% (binding, competition with immobilised ligand; 1 µM).
